From article PMC3285107 (ACS medicinal chemistry letters, 2012)
Entries after “also recorded” stand apart in the source; their conditions may differ. Each block holds one compound with its values, some of them ahead of it.

Columns and labels:
cysteine protease papain = conditions: result in words; cited from earlier work
[1] = system: M3 muscarinic receptors in HEK293T cells; assay: Carbachol-stimulated Ca2+ transient; format: cell-based; conditions: compound 10 μM, carbachol 10 nM, HEK cells with human M3 receptor
In short: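 HEK-293 cells stably expressing human M3 muscarinic receptor, plated overnight, then loaded with Fluo4-NW for 30 min at 37 °C. Test compound added at 10 μM (1% DMSO). After […] minutes, baseline fluorescence read on a plate reader. Carbachol (10 nM final) injected, and the rise in intracellular Ca2+ expressed as percentage of baseline Ca2+ level.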

RGS4 = assay: FCPIA: inhibition of Gαo binding to RGS4; conditions: for activity at RGS4: result in words
In short: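 Primary FCPIA screen for inhibition of Gαo binding to RGS4, run in parallel against RGS8, its closest sequence relative, to assess selectivity. IC50 values are averages of two independent experiments. Calculated ΔpIC50 mean error: 0.2 for RGS4, 0.14 for RGS8.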

Aqueous solubility = format: physicochemical; conditions: result in words

Sequence of RGS4 (P49798 whole entry): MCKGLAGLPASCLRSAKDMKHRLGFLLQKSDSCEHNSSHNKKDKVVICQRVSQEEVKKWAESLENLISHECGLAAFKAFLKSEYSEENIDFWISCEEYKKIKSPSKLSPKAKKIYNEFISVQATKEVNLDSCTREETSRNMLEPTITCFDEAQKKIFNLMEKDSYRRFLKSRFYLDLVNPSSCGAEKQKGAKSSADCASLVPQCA

SMILES: Cc1ccc(-n2sc(=O)n(Cc3ccc(F)cc3)c2=O)cc1 [1a]
inhibition of papain (cysteine protease papain): failing to inhibit | effect on carbachol-induced Ca2+ transient [1]: nearly completely abolished

SMILES: CCCCn1c(=O)sn(CC)c1=O [11b]
aqueous solubility (Aqueous solubility): high solubility; also recorded: excellent aqueous solubility | effect on carbachol-induced Ca2+ transient [1]: no effect; also recorded: no calcium transient

SMILES: Cc1ccc(-n2sc(=O)n(Cc3ccc(Cl)cc3)c2=O)cc1 [compound 3]
selectivity for RGS4 versus RGS8 (RGS4): > 1000 fold

SMILES: Cc1ccc(Cn2c(=O)sn(-c3ccc(C)cc3)c2=O)cc1 [compound 4]
selectivity for RGS4 versus RGS8 (RGS4): > 1000 fold

SMILES: Cc1ccc(-n2sc(=O)n(Cc3cccc(Cl)c3)c2=O)cc1 [compound 5]
selectivity for RGS4 versus RGS8 (RGS4): > 1000 fold

SMILES: COc1ccc(Cn2c(=O)sn(-c3ccc(C)cc3)c2=O)cc1 [compound 7]
selectivity for RGS4 versus RGS8 (RGS4): > 1000 fold

SMILES: CCn1sc(=O)n(CCOC)c1=O [compound 13]
aqueous solubility (Aqueous solubility): further improved solubility | effect on carbachol-induced Ca2+ transient [1]: no effect | selectivity for RGS4 versus RGS8 (RGS4): > 600 fold

SMILES: Cc1ccc(CN2C(=O)CN(c3ccc(C)cc3)C2=O)cc1 [compound 14]
activity at RGS4 (RGS4): neither 14 or 15 displayed activity

SMILES: Cc1ccc(C2=CC(=O)N(Cc3ccccc3)C2=O)cc1 [compound 15]
activity at RGS4 (RGS4): neither 14 or 15 displayed activity

Other lines, results leading:

selectivity for RGS4 versus RGS8 (RGS4): near three orders of magnitude
SMILES: Cc1ccc(Cn2sc(=O)n(Cc3ccc(F)cc3)c2=O)cc1 [1i]

selectivity for RGS4 versus RGS8 (RGS4): near three orders of magnitude
SMILES: Cc1ccc(Cn2sc(=O)n(Cc3ccccc3)c2=O)cc1 [2i]
